{"source": "ChEMBL document CHEMBL4431351", "about": "“1,2-Benzisoselenazol-3(2H)-one Derivatives As a New Class of Bacterial Urease Inhibitors” (J Med Chem, 2016)", "key": {"[1]": {"system": "Sporosarcina pasteurii", "assay": "Competitive inhibition of Sporosarcina pasteurii CCM 2056 urease using urea as substrate assessed as ammonia levels after 120 mins by Lineweaver-Burk plot analysis", "method_in_brief": "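Purified native S. pasteurii urease (113.5 pM final) preincubated with rising inhibitor levels in 3 mM phosphate buffer pH 7.5, 37°C, until equilibrium; urea 1–60 mM then added. Initial rates measured by phenol-hypochlorite ammonia read-out; mode and constants from Lineweaver-Burk plots using at least 5 inhibitor concentrations.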"}, "[2]": {"system": "Sporosarcina pasteurii", "assay": "Reversible inhibition of Sporosarcina pasteurii CCM 2056 urease using urea as substrate assessed as ammonia levels after 120 mins by fast dilution assay"}, "[3]": {"assay": "Steady state inhibition of Sporosarcina pasteurii CCM 2056 urease using urea as substrate assessed as inhibition constant for final enzyme conformation-inhibitor complex by measuring ammonia levels after 120 mins by phenol-hypochlorite method", "method_in_brief": "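S. pasteurii urease (113.5 pM final) added to stirred mixtures with 25 mM urea and varied inhibitor (water or DMF), 3 mM phosphate pH 7.5, 37°C. Ammonia sampled over 120 min by phenol-hypochlorite. Progress curves fitted to integrated slow-binding equation. Ki and Ki* derived using Km and Vmax of uninhibited enzyme.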"}, "[4]": {"biological_target": "T1, Urease subunit alpha/Urease subunit beta (Helicobacter pylori (strain ATCC 700392 / 26695) (Campylobacterpylori), UniProt P69996+P14916)", "T1 sequence (P69996 whole entry)": "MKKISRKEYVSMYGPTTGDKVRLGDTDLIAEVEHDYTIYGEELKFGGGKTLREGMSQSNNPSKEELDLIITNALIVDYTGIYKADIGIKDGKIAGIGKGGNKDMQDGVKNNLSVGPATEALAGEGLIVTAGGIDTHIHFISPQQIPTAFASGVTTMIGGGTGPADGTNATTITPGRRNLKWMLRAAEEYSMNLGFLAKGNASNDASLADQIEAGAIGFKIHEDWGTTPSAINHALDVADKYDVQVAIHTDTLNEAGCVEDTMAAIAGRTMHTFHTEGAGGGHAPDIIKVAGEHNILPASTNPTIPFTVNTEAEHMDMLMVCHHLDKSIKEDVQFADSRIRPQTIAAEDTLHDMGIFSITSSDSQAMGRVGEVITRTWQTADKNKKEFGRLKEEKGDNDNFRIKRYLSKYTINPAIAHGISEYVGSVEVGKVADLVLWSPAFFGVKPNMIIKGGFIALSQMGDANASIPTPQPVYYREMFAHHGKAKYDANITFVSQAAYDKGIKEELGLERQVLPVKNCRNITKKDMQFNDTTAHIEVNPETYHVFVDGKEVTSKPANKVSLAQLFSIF", "T1 sequence (P14916 whole entry)": "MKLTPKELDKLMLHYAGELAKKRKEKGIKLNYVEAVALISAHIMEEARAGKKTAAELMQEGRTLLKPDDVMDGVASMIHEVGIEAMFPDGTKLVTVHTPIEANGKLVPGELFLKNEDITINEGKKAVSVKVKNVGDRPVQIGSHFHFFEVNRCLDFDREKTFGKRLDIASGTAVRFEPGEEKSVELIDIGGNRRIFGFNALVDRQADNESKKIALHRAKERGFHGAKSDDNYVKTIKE", "assay": "Inhibition of recombinant Helicobacter pylori urease expressed in Escherichia coli rosetta DE3 using urea as substrate assessed as transformed cell urea splitting activity after 2 hrs by Berthelot assay", "method_in_brief": "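E. coli Rosetta pGEM::ureOP cells grown in LB with ampicillin at 37°C, induced with 0.75 mM IPTG and 0.75 mM Ni²⁺ for 24 h at 22°C, then washed thrice in PBS. Cells (1×10⁹ cfu/mL final) start the reaction in 10 mM PBS with 5 mM urea and inhibitor. Timed aliquots read by Berthelot; triplicate.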"}, "[5]": {"biological_target": "T1, Urease subunit alpha/Urease subunit beta", "assay": "Inhibition of recombinant Helicobacter pylori urease expressed in Escherichia coli rosetta DE3 using urea as substrate assessed as transformed cell urea splitting activity preincubated for 2 hrs followed by substrate addition measured after 2 hrs by Berthelot assay", "method_in_brief": "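Induced, PBS-washed E. coli Rosetta pGEM::ureOP cells (1×10⁹ cfu/mL) held 2 h with inhibitor in 10 mM PBS. Urea then added to 5 mM. Ammonia in timed aliquots measured by Berthelot assay against an inhibitor-free reference. DMF effect checked. Three repeats.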"}, "[6]": {"biological_target": "T1, Urease subunit alpha/Urease subunit beta", "assay": "Inhibition of urease in Helicobacter pylori J99 in Brucella broth using urea as substrate after 2 hrs by Berthelot assay", "assay_type": "protein-complex assay", "method_in_brief": "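H. pylori J99 passaged on blood Columbia agar, microaerophilic, 37°C. Then grown 48 h in Brucella broth with 5% FBS and 1% IsoVitalex, spun once and resuspended in 10 mM PBS pH 7.2 without washing. About 1×10⁷ cfu/mL added to PBS with 5 mM urea and inhibitor. Berthelot ammonia read-out, triplicate.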"}, "[7]": {"biological_target": "T1, Urease subunit alpha/Urease subunit beta", "assay": "Inhibition of urease in Helicobacter pylori J99 in Brucella broth using urea as substrate preincubated for 2 hrs followed by substrate addition measured after 2 hrs by Berthelot assay", "assay_type": "protein-complex assay", "method_in_brief": "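Unwashed H. pylori J99 cells from 48 h Brucella broth culture (5% FBS, 1% IsoVitalex), resuspended in 10 mM PBS pH 7.2, about 1×10⁷ cfu/mL. Cells preincubated 2 h with inhibitor before 5 mM urea was added. Timed aliquots assayed by Berthelot method; three repeats.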"}}, "note": "Calls of active or inactive are those of the source. No cut-off for these calls is given here.", "data": [{"smiles": "O=C(Oc1ccccc1)c1ccccc1[Se][Se]c1ccccc1C(=O)Oc1ccccc1", "values": [{"measurement": "competitive inhibition (qualitative call)", "setting": "[1]", "result": "Active"}, {"measurement": "reversible inhibition (qualitative)", "setting": "[2]", "result": "Active"}, {"measurement": "Ki", "setting": "[3]", "result": 528, "unit": "nM"}, {"measurement": "IC50", "setting": "[4]", "result": "Not Active"}, {"measurement": "IC50", "setting": "[5]", "result": "Not Active"}, {"measurement": "IC50", "setting": "[6]", "result": "Not Active"}, {"measurement": "IC50", "setting": "[7]", "result": "Not Active"}]}]}
